According to ChEMBL document CHEMBL5661986, “Discovery of the SMYD3 Inhibitor BAY-6035 Using Thermal Shift Assay (TSA)-Based High-Throughput Screening” (SLAS Discov, 2021):
Calls of active or inactive are those of the source. The rule behind the calls is not given here.

Legend:
Homo sapiens [1] = species: Homo sapiens; test: Selectivity ratio of IC50 for recombinant human SMYD3 to the IC50 for inhibition of SMYD3- dependent MAP3K2 methylation
[2] = system: Histone-lysine N-methyltransferase SMYD3 (Homo sapiens), Q9H7B4 [UNDEFINED MUTATION]; test: (§1) Inhibition of SMYD3 catalytic inactive mutant co-expressed with HA-tagged MAP3K2 transfected in human HeLa cells assessed as reduction of MAP3K2-K260me3 level incubated for 20 hrs by Western blotting analysis; assay type: cell-based
How it was run: (§2)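 After 4 h, compound or DMSO for 20 h. Lysates immunoblotted for MAP3K2-K260me3 (in-house antibody), HA, SMYD3 and MAP3K2 with infrared secondaries. K260me3 signal normalized to HA; three technical replicates, mean ± SEM, nonlinear fit.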

[3] = target: Histone-lysine N-methyltransferase SMYD3 (Homo sapiens, UniProt Q9H7B4); test: as §1; assay type: cell-based; how it was run: as §2
[4] = target: T1, Histone-lysine N-methyltransferase SMYD3 (Homo sapiens) (UniProt Q9H7B4); test: Binding affinity to recombinant human SMYD3 expressed in Escherichia coli assessed as change in gibbs binding free energy by isothermal titration calorimetry
T1 sequence (whole entry): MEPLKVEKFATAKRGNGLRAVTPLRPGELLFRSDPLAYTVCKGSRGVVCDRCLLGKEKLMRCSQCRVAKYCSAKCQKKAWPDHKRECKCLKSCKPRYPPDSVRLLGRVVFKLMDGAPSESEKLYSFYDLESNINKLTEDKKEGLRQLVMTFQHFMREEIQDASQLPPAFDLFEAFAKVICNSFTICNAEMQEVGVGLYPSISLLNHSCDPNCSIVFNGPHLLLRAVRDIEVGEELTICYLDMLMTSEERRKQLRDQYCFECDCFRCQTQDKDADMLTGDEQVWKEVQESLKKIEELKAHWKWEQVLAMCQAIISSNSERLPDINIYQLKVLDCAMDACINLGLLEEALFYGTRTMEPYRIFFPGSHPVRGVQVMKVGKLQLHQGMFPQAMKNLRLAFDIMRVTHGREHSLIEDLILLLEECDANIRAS
How it was run: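 Syringe held compound at 0.3 mM in 20 mM HEPES pH 7.4, 150 mM NaCl, 0.005% Tween 20, 2.5% DMSO; eight 4 µL injections at 180 s intervals into SMYD3.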

[5] = target: T2, Histone-lysine N-methyltransferase SMYD3 (Homo sapiens, UniProt Q9H7B4); test: Binding affinity to biotinylated SMYD3 (unknown origin) assessed as dissociation constant using S-adenosyl-l-methionine as substrate by surface plasmon resonance analysis
T2 sequence (Q9H7B4 whole entry): T1 sequence (whole entry)
How it was run: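 Biotinylated SMYD3 (aa 1–428) captured (~4700 RU) on streptavidin chip, empty reference flow cell; 25 °C; running buffer 20 mM HEPES pH 7.4, 150 mM NaCl, 3 mM EDTA, 0.05% Tween-20, 2% DMSO, plus 50 µM SAM. Single-cycle kinetics, five concentrations 25–2000 nM, 60 s contact, 300 s dissociation, 30 µL/min; triplicate.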

[6] = target: T1, Histone-lysine N-methyltransferase SMYD3 (Homo sapiens); test: Inhibition of SMYD3 (unknown origin)
How it was run: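 Recombinant human SMYD3 (aa 1–428, E. coli-expressed, His tag removed by TEV) at 10 nM. Reaction with 335 nM ³H-SAM and 15 µM biotinylated MAP3K2(249–273) peptide in 20 mM Tris pH 9, 2.5 mM DTT, 0.01% Triton X-100, 40 min at 23 °C. GuHCl quench, then SPA count of incorporated radioactivity. Quadruplicates normalized to DMSO and no-enzyme controls; IC50 from four-parameter logistic fit.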

[7] = target: Histone-lysine N-methyltransferase ASH1L (Homo sapiens) (UniProt Q9NR48); test: Inhibition of ASH1L (unknown origin)
[8] = target: RNA 5'-monophosphate methyltransferase (Homo sapiens) (UniProt Q7Z5W3); test: Inhibition of BCDIN3D (unknown origin)
[9] = target: DNA (cytosine-5)-methyltransferase 1 (Homo sapiens) (UniProt P26358); test: Inhibition of DNMT1 (unknown origin)
[10] = target: Histone-lysine N-methyltransferase, H3 lysine-79 specific (Homo sapiens) (UniProt Q8TEK3); test: Inhibition of DOT1L (unknown origin)
[11] = target: Histone acetyltransferase p300 (Homo sapiens) (UniProt Q09472); test: Inhibition of EP300 (unknown origin)
[12] = target: Histone-lysine N-methyltransferase EHMT2 (Homo sapiens) (UniProt Q96KQ7); test: Inhibition of G9a (unknown origin)
Homo sapiens [13] = species: Homo sapiens; test: Inhibition of GLP (unknown origin)
[14] = target: Histone-lysine N-methyltransferase NSD2 (Homo sapiens) (UniProt O96028); test: Inhibition of NSD2 (unknown origin)
Histone-lysine N-methyltransferase NSD2 (Homo sapiens), sequence (O96028 whole entry): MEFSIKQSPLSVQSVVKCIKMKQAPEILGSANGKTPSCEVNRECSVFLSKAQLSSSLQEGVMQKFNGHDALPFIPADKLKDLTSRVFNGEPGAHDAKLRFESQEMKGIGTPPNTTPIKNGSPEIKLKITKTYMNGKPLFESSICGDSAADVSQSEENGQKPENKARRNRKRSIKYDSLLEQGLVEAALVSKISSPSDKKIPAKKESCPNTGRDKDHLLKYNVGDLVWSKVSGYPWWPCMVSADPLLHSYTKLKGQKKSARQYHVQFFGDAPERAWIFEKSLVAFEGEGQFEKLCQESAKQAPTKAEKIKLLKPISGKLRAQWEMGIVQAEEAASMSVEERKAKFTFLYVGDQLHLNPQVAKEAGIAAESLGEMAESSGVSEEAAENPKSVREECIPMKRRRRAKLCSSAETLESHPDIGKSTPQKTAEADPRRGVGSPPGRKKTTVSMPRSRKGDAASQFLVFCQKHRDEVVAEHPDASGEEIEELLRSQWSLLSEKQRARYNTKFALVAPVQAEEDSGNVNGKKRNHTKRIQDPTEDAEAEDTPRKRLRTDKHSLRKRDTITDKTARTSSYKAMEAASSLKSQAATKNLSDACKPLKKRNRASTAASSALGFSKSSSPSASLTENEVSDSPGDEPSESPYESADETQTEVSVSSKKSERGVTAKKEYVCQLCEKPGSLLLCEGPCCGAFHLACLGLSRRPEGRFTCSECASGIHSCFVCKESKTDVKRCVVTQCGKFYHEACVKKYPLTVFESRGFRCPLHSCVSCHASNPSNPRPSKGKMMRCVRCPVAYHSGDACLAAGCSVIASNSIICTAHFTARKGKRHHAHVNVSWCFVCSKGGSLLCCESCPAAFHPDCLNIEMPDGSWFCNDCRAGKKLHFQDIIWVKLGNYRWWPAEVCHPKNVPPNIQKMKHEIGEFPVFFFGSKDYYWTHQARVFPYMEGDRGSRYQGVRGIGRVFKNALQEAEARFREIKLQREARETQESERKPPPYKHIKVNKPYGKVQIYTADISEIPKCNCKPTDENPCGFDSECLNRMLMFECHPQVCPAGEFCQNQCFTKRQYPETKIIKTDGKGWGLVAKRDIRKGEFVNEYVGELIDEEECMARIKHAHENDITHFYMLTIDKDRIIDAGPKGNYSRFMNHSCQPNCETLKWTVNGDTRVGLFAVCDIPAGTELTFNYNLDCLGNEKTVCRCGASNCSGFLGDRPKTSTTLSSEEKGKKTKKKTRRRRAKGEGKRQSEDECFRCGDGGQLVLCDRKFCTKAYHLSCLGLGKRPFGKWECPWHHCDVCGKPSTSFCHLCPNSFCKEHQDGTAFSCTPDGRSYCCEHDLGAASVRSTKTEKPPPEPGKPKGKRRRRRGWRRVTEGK

[15] = target: Histone-lysine N-methyltransferase NSD3 (Homo sapiens) (UniProt Q9BZ95); test: Inhibition of NSD3 (unknown origin)
Histone-lysine N-methyltransferase NSD3 (Homo sapiens), sequence (Q9BZ95 whole entry): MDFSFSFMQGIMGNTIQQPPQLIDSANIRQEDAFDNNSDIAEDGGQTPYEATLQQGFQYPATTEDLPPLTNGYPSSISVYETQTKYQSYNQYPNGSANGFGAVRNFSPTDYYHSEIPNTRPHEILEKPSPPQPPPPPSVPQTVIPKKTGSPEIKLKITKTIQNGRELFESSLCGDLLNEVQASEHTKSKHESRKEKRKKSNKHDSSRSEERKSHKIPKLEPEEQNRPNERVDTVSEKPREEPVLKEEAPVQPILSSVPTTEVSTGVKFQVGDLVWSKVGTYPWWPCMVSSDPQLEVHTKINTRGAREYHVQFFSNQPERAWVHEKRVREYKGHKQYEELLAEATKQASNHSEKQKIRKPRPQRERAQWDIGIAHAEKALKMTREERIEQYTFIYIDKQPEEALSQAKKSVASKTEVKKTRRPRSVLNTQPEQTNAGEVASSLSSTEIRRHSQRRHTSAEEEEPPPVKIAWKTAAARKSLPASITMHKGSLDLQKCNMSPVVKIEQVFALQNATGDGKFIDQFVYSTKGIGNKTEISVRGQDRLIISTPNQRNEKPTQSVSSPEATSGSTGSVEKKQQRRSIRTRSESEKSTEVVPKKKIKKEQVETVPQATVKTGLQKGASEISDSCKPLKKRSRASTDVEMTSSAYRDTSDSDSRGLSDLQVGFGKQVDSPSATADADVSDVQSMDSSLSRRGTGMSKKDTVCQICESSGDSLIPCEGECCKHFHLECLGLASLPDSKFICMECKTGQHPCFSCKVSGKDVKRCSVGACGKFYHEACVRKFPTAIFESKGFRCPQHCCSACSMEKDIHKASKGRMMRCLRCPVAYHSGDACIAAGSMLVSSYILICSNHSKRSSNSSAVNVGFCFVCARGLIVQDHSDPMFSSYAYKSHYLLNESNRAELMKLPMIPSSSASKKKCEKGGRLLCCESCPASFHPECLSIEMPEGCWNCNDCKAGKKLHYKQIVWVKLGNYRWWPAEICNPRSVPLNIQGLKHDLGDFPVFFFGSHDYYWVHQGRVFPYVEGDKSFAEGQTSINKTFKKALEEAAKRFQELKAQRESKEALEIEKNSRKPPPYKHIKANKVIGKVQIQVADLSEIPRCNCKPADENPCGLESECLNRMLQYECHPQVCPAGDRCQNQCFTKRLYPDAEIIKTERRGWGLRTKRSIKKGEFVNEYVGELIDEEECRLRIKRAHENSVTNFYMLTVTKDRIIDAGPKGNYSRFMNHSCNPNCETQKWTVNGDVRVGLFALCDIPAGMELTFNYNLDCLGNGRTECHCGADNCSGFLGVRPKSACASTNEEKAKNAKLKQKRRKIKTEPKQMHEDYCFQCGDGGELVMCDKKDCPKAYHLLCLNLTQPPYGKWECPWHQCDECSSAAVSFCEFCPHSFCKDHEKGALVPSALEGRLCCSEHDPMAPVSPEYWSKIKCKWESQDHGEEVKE

Homo sapiens [16] = species: Homo sapiens; test: Inhibition of PRC2 (unknown origin)
[17] = target: Protein arginine N-methyltransferase 8 (Homo sapiens) (UniProt Q9NR22); test: Inhibition of PRMT8 (unknown origin)
[18] = target: Histone-lysine N-methyltransferase SETDB1 (Homo sapiens) (UniProt Q15047); test: Inhibition of SETDB1 (unknown origin)
[19] = target: Histone-lysine N-methyltransferase SUV39H2 (Homo sapiens) (UniProt Q9H5I1); test: Inhibition of SUV39H2 (unknown origin)
Histone-lysine N-methyltransferase SUV39H2 (Homo sapiens), sequence (Q9H5I1 whole entry): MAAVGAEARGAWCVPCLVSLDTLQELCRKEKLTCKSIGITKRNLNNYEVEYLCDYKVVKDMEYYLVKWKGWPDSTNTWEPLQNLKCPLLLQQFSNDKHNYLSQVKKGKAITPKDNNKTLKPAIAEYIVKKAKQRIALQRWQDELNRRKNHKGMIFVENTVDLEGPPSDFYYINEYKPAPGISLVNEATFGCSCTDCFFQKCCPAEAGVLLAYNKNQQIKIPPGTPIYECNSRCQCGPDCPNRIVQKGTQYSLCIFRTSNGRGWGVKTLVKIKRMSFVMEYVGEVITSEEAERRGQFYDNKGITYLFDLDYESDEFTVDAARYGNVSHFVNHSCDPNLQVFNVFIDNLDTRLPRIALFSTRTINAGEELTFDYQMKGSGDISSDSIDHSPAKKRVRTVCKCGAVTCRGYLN

[20] = target: Mitotic checkpoint serine/threonine-protein kinase BUB1 (Homo sapiens, UniProt O43683); test: Inhibition of Bub1 (unknown origin) in presence of ATP
[21] = target: Casein kinase I isoform alpha (Homo sapiens, UniProt P48729); test: Inhibition of CSNK1A1 (unknown origin)
[22] = target: Casein kinase I isoform gamma-3 (Homo sapiens, UniProt Q9Y6M4); test: Inhibition of CSNK1G3 (unknown origin)
[23] = target: Epidermal growth factor receptor (Homo sapiens, UniProt P00533); test: Inhibition of EGFR (unknown origin) in presence of ATP
Epidermal growth factor receptor, sequence (P00533 whole entry): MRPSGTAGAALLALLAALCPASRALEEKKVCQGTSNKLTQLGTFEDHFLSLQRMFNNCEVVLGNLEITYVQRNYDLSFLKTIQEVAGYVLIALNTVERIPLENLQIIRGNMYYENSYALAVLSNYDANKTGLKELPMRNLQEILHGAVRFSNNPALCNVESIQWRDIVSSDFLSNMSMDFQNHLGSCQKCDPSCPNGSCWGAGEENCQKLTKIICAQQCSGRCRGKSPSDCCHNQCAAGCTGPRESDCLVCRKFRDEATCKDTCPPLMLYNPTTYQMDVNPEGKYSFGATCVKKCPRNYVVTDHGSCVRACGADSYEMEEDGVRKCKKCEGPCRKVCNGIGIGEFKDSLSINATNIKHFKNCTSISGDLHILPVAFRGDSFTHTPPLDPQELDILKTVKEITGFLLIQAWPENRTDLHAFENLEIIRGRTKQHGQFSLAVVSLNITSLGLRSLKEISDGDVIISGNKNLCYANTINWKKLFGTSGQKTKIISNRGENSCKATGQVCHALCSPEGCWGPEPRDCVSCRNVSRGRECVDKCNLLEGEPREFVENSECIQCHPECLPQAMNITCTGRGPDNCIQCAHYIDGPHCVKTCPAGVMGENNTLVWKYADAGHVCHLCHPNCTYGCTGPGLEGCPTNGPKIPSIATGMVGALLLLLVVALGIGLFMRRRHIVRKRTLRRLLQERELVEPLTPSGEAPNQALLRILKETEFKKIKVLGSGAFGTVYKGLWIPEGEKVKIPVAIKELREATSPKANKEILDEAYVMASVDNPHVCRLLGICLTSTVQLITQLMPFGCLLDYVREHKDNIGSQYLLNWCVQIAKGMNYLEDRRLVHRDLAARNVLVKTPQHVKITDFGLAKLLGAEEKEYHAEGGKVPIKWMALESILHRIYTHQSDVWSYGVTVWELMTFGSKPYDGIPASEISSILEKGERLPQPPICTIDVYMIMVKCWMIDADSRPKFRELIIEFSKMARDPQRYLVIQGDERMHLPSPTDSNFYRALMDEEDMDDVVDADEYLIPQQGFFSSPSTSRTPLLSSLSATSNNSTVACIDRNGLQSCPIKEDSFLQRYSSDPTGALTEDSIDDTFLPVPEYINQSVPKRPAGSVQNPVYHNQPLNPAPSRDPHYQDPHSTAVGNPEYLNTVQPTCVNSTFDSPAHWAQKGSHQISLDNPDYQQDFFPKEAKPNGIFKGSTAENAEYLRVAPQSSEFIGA

[24] = target: Vascular endothelial growth factor receptor 3 (Homo sapiens, UniProt P35916); test: Inhibition of FLT4 (unknown origin)
[25] = target: Glycogen synthase kinase-3 beta (Homo sapiens, UniProt P49841); test: Inhibition of GSK-3-beta (unknown origin) by HTRF assay
[26] = target: Dual specificity tyrosine-phosphorylation-regulated kinase 1A (Homo sapiens, UniProt Q13627); test: Inhibition of human DYRK1a
[27] = target: Interleukin-1 receptor-associated kinase 4 (Homo sapiens, UniProt Q9NWZ3); test: Inhibition of IRAK4 (unknown origin) in BGG-buffer in presence of ATP
Interleukin-1 receptor-associated kinase 4, sequence (Q9NWZ3 whole entry): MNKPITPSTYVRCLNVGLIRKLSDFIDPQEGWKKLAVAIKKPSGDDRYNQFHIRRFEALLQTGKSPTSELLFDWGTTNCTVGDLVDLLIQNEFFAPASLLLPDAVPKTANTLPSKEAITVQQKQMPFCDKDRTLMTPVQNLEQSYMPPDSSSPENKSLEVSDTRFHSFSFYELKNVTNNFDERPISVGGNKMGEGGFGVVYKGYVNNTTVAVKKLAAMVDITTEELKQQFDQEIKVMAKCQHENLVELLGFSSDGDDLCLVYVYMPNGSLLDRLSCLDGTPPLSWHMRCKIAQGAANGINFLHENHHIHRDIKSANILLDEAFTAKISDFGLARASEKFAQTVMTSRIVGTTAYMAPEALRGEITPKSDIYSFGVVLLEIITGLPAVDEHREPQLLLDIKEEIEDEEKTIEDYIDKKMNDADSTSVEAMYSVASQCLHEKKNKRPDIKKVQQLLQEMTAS

[28] = target: Mitogen-activated protein kinase kinase kinase kinase 1 (Homo sapiens, UniProt Q92918); test: Inhibition of MAP4K1 (unknown origin) by competition binding assay
Hs-578T = test: Antiproliferative activity against human Hs-578T cells assessed as inhibition of cell viability measured for 3 to 5 days by alamar blue staining based assay; assay type: functional
Hs746T = test: Antiproliferative activity against human Hs746T cells assessed as inhibition of cell viability measured for 3 to 5 days by alamar blue staining based assay; assay type: functional
MDA-MB-231 = test: Antiproliferative activity against human MDA-MB-231 cells assessed as inhibition of cell viability measured for 3 to 5 days by alamar blue staining based assay; assay type: functional

C[C@H]1CC(=O)Nc2cc(C(=O)NCCC3CC3)ccc2N1C(=O)N1CC2CC2C1 (stereo partly specified)
Ratio IC50 (Homo sapiens [1]): 2
inhibition [2]: Dose-Dependent Effect
IC50 [3]: 0.183 µM
deltaG [4]: -9.2 kcal/mol
Kd [5]: 0.097 µM
inhibition [6]: Active
inhibition [7]: inactive
inhibition [8]: inactive
inhibition [9]: inactive
inhibition [10]: inactive
inhibition [11]: inactive
inhibition [12]: inactive
inhibition (Homo sapiens [13]): inactive
inhibition [14]: inactive
inhibition [15]: inactive
inhibition (Homo sapiens [16]): inactive
inhibition [17]: inactive
inhibition [18]: inactive
inhibition [19]: inactive
IC50 [20]: > 20 µM
IC50 [21]: > 20 µM
IC50 [22]: > 20 µM
IC50 [23]: > 20 µM
IC50 [24]: > 20 µM
IC50 [25]: > 20 µM
IC50 [26]: > 20 µM
IC50 [27]: > 20 µM
IC50 [28]: > 20 µM
IC50 (Hs-578T): > 10 µM
IC50 (Hs746T): > 10 µM
IC50 (MDA-MB-231): > 10 µM
